Laboratory results as given in ChEMBL document CHEMBL2424574, “Structure-activity relationships and pharmacophore model of a noncompetitive pyrazoline containing class of GluN2C/GluN2D selective antagonists” (J Med Chem, 2013).

Legend:
[1] = target: Glutamate receptor ionotropic, NMDA 2B (Rattus norvegicus, UniProt P35439+Q00960); experiment: Negative allosteric modulation of recombinant rat GluN2B receptor expressed in Xenopus laevis oocytes by two-electrode voltage clamp method; type: cell-based, Oocyte
Outline: (§1)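 Two-electrode voltage clamp of Xenopus oocytes expressing rat GluN1 with GluN2A, 2B, 2C or 2D. Holding potential −40 mV in recording solution (mM: 90 NaCl, 1 KCl, 0.5 BaCl2, 0.005 EDTA, 10 HEPES, pH 7.4, 23 °C). Compounds diluted from 20 mM DMSO stocks to 0.05–0.1% final DMSO. IC50 from a Hill fit to the averaged composite concentration–response curve, 5–24 oocytes from 2–4 frogs.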

[2] = target: Glutamate receptor ionotropic, NMDA 2A (Rattus norvegicus, UniProt P35439+Q00959); experiment: Negative allosteric modulation of recombinant rat GluN2A receptor expressed in Xenopus laevis oocytes by two-electrode voltage clamp method; type: cell-based, Oocyte; outline: as §1
[3] = target: Glutamate receptor ionotropic, NMDA 2D (Rattus norvegicus, UniProt P35439+Q62645); experiment: Negative allosteric modulation of recombinant rat GluN2D receptor expressed in Xenopus laevis oocytes by two-electrode voltage clamp method; type: cell-based, Oocyte; outline: as §1
[4] = species on record: Rattus norvegicus; experiment: Selectivity ratio of IC50 for recombinant rat GluN2B receptor to IC50 for recombinant rat GluN2D receptor
Outline: (§2)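 Rat GluN1 co-expressed with GluN2A, GluN2B or GluN2D in Xenopus oocytes. Two-electrode voltage clamp at −40 mV in 90 NaCl, 1 KCl, 0.5 BaCl2, 0.005 EDTA, 10 HEPES (mM), pH 7.4, 23 °C; final DMSO 0.1–0.05%. IC50s came from Hill fits to averaged composite concentration-response curves (5–24 oocytes, 2–4 frogs). Ratio is GluN2A or GluN2B IC50 over GluN2D IC50.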

[5] = species on record: Rattus norvegicus; experiment: Selectivity ratio of IC50 for recombinant rat GluN2A receptor to IC50 for recombinant rat GluN2D receptor; outline: as §2
[6] = target: Glutamate receptor ionotropic, NMDA 2C (Rattus norvegicus, UniProt P35439+Q00961); experiment: Negative allosteric modulation of recombinant rat GluN2C receptor expressed in Xenopus laevis oocytes by two-electrode voltage clamp method; type: cell-based, Oocyte; outline: as §1
Chain of Glutamate receptor ionotropic, NMDA 2C (Q00961 whole entry, one chain of several): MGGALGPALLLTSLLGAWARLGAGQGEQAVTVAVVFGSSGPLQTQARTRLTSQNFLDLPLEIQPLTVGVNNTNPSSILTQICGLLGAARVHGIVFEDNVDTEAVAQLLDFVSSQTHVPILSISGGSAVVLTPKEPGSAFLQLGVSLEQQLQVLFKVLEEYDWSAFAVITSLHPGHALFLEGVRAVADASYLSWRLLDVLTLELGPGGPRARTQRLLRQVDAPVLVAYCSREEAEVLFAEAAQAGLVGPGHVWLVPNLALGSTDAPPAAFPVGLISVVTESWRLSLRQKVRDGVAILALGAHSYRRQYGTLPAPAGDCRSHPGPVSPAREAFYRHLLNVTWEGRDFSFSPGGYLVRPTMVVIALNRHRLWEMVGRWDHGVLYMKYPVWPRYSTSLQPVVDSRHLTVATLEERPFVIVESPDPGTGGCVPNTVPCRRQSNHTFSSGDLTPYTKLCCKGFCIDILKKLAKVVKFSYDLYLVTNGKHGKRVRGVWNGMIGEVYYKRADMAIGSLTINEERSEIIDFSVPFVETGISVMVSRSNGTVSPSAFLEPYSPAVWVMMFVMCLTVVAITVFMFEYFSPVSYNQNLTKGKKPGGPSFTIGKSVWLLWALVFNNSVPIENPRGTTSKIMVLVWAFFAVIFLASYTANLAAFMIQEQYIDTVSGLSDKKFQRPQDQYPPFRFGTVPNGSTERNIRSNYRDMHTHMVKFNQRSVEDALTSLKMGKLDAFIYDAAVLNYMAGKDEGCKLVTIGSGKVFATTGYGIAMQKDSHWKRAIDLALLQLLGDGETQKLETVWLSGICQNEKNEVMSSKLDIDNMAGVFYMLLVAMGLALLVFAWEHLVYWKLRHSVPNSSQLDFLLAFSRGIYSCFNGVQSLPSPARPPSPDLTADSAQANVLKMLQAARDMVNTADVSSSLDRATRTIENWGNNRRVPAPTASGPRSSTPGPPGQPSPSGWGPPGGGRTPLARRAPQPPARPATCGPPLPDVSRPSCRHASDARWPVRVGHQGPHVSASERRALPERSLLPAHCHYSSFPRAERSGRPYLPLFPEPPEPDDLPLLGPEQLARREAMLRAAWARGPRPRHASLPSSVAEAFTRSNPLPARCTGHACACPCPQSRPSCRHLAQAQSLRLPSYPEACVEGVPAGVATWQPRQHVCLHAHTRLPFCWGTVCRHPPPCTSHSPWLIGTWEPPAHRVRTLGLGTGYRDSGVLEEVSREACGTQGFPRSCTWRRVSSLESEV

Chain of Glutamate receptor ionotropic, NMDA 2D (Q62645 whole entry, one chain of several): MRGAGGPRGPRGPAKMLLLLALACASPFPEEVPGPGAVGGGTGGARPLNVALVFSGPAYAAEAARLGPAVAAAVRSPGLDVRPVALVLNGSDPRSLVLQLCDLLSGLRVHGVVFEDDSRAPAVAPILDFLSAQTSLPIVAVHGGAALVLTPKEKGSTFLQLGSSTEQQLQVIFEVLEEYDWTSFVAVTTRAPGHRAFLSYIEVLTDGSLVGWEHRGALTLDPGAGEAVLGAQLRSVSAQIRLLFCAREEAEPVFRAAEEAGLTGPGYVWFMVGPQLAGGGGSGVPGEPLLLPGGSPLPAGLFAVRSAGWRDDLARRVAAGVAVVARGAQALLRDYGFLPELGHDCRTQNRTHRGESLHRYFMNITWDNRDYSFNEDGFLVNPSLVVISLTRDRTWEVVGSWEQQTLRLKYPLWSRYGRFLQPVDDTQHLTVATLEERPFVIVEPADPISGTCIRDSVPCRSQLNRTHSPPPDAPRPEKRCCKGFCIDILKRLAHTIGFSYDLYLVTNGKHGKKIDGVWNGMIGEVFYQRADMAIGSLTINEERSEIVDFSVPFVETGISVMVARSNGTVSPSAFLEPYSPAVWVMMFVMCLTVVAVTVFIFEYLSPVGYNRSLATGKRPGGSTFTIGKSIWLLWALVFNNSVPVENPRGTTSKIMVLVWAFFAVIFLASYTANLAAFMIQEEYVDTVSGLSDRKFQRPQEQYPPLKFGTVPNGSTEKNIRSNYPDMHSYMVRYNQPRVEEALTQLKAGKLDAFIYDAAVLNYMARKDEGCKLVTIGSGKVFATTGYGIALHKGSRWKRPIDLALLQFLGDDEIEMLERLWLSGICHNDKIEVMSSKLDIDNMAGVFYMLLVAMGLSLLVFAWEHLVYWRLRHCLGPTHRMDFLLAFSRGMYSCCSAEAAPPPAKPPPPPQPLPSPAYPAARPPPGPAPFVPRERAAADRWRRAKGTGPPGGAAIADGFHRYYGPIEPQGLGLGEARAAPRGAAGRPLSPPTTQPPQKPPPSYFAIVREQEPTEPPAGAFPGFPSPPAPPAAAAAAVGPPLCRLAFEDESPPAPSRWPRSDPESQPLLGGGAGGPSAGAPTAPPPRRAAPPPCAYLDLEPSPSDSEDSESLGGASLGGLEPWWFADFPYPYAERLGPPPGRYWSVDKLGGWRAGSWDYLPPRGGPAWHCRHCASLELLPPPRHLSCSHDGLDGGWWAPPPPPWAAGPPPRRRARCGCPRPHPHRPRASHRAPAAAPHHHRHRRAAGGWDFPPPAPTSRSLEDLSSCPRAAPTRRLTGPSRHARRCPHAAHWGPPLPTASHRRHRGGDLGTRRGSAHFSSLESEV
Chain of Glutamate receptor ionotropic, NMDA 2A (Q00959 whole entry, one chain of several): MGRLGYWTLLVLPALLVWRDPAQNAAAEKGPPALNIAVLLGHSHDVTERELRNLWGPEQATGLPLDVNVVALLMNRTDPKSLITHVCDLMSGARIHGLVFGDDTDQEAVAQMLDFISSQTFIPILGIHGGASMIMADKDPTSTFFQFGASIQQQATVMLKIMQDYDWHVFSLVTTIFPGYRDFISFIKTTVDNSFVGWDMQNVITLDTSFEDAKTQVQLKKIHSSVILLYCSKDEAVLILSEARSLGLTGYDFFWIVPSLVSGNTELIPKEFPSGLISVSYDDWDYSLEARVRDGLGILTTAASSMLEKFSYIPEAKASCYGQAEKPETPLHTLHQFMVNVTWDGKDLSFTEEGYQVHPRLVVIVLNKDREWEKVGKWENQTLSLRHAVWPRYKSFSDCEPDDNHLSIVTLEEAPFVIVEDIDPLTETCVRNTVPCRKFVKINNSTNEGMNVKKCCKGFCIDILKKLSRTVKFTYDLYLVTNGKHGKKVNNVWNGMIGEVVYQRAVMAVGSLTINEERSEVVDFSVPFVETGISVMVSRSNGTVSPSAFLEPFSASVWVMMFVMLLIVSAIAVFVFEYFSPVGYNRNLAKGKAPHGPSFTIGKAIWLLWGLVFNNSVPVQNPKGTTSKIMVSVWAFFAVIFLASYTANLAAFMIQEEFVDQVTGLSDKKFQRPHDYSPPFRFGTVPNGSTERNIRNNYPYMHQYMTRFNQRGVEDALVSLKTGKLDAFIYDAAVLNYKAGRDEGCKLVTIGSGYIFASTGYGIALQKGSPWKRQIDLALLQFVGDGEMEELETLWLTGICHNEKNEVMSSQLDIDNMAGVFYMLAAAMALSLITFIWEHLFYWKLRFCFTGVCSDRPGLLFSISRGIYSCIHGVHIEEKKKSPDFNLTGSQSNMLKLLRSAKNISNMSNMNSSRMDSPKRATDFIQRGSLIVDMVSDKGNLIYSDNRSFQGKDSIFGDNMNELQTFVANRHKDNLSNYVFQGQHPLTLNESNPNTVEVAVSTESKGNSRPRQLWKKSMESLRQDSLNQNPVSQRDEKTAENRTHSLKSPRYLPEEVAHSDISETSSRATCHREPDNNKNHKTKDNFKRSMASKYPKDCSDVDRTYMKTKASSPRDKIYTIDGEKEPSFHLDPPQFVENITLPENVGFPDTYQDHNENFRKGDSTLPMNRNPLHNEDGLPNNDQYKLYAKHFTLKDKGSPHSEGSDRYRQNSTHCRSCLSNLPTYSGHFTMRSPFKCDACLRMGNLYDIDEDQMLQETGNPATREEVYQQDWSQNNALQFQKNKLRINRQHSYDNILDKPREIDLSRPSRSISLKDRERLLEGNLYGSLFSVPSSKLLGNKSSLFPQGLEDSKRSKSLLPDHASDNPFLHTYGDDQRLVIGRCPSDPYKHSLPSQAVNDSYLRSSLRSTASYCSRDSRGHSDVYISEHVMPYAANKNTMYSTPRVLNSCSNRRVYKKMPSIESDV

Row | SMILES | IC50 [1] | IC50 [2] | IC50 [3] | Ratio IC50 [4] | Ratio IC50 [5] | IC50 [6]
1 | O=C(O)CCC(=O)N1N=C(c2c(-c3ccc(Cl)cc3)c3ccccc3[nH]c2=O)CC1c1ccc(F)cc1 (configuration not stated) | 90 µM | 47 µM | 3.4 µM | 26 | 14 | 4.1 µM
2 | O=C(O)CCC(=O)N1N=C(c2c(-c3ccccc3)c3cc(Cl)ccc3[nH]c2=O)CC1c1ccccc1 (configuration not stated) | – | – | 88 µM | – | – | 86 µM
3 | O=C(O)CCC(=O)N1N=C(c2c(-c3ccc(C(F)(F)F)cc3)c3ccccc3[nH]c2=O)CC1c1ccc(Cl)cc1 (configuration not stated) | 39 µM | 29 µM | 2.8 µM | 14 | 10 | 3.6 µM
4 | O=C(O)CCC(=O)N1N=C(c2c(-c3ccc(F)c(F)c3)c3ccccc3[nH]c2=O)CC1c1ccc(Cl)cc1 (configuration not stated) | 71 µM | 21 µM | 0.66 µM | 108 | 32 | 0.78 µM
5 | COc1cccc(-c2c(C3=NN(C(=O)CCC(=O)O)C(c4ccc(Cl)cc4)C3)c(=O)[nH]c3ccccc23)c1 (configuration not stated) | 152 µM | 110 µM | 4.5 µM | 34 | 24 | 7.8 µM
6 | O=C(O)CCC(=O)N1N=C(c2c(-c3ccccc3)c3cc(Cl)ccc3[nH]c2=O)CC1c1ccc(C(F)(F)F)cc1 (configuration not stated) | 54 µM | 80 µM | – | 13 | 20 | 5 µM
7 | O=C(O)CCC(=O)N1N=C(c2c(-c3ccccc3)c3cc(Cl)ccc3[nH]c2=O)CC1c1ccc(F)cc1 (configuration not stated) | 87 µM | 128 µM | 14 µM | 6 | 9 | 23 µM
8 | O=C(O)CCC(=O)N1N=C(c2c(-c3ccc(Br)cc3)c3ccccc3[nH]c2=O)CC1c1ccc(Cl)cc1 (configuration not stated) | 23 µM | 10 µM | 0.29 µM | – | – | 0.56 µM
9 | O=C(O)CCC(=O)N1N=C(c2c(-c3cc(Cl)cc(Cl)c3)c3ccccc3[nH]c2=O)CC1c1ccc(Cl)cc1 (configuration not stated) | 13 µM | 5.5 µM | 0.7 µM | 19 | 8 | 0.78 µM
10 | NC(=O)CCC(=O)N1N=C(c2c(-c3ccc(Cl)cc3)c3ccccc3[nH]c2=O)CC1c1ccc(Cl)cc1 (configuration not stated) | 20 µM | 34 µM | 1.1 µM | 18 | 31 | 2 µM
11 | COc1ccc(C2CC(c3c(O)nc4ccc(Cl)cc4c3-c3ccccc3)=NN2C(=O)CCC(=O)O)cc1 (configuration not stated) | – | – | – | 9 | 9 | –
12 | COc1ccc(C2CC(c3c(-c4ccccc4)c4cc(Cl)ccc4[nH]c3=O)=NN2C(=O)CCC(=O)O)cc1 (configuration not stated) | 187 µM | 197 µM | 21 µM | – | – | 28 µM
13 | O=C(O)CCCC(=O)N1N=C(c2c(-c3ccc(Br)cc3)c3ccccc3[nH]c2=O)CC1c1ccc(Cl)cc1 (configuration not stated) | 29 µM | 10 µM | 0.32 µM | 91 | 33 | 0.6 µM
14 | O=C(O)CCC(=O)N1N=C(c2c(-c3ccc(Br)cc3)c3ccccc3[nH]c2=O)CC1c1ccc(F)cc1 (configuration not stated) | 75 µM | 34 µM | 2.9 µM | 26 | 12 | 3.8 µM
15 | O=C(O)CCC(=O)N1N=C(c2c(-c3ccc(Cl)cc3)c3ccccc3[nH]c2=O)C[C@@H]1c1ccc(Cl)cc1 | 52 µM | 45 µM | 1.9 µM | 49 | 23 | 2.1 µM
16 | O=C(O)CCCC(=O)N1N=C(c2c(-c3ccccc3)c3cc(Cl)ccc3[nH]c2=O)CC1c1ccc(Br)cc1 (configuration not stated) | 90 µM | 78 µM | 4 µM | 23 | 20 | 6.4 µM
17 | O=C(O)CCC(=O)N1N=C(c2c(-c3ccc(Cl)cc3)c3ccccc3[nH]c2=O)CC1c1ccccc1 (configuration not stated) | 143 µM | 49 µM | 11 µM | 13 | 4 | 13 µM
18 | O=C(O)CCC(=O)N1N=C(c2c(-c3ccc(Cl)c(Cl)c3)c3ccccc3[nH]c2=O)CC1c1ccc(Cl)cc1 (configuration not stated) | 20 µM | 7.7 µM | 0.91 µM | 22 | 8 | 0.79 µM
19 | O=C(O)CCC(=O)N1N=C(c2c(-c3cccc(F)c3)c3ccccc3[nH]c2=O)CC1c1ccc(Cl)cc1 (configuration not stated) | 70 µM | 46 µM | 0.69 µM | 101 | 67 | 1.1 µM
20 | O=C(O)CCC(=O)N1N=C(c2c(-c3cc(F)cc(F)c3)c3ccccc3[nH]c2=O)CC1c1ccc(Cl)cc1 (configuration not stated) | 100 µM | 21 µM | 0.81 µM | 123 | 26 | 1.1 µM
21 | O=C(O)CCCC(=O)N1N=C(c2c(-c3ccccc3)c3cc(Cl)ccc3[nH]c2=O)CC1c1ccc([N+](=O)[O-])cc1 (configuration not stated) | 92 µM | 109 µM | 11 µM | 8 | 10 | 10 µM
22 | O=C(O)CCC(=O)N1N=C(c2c(-c3cccc(C(F)(F)F)c3)c3ccccc3[nH]c2=O)CC1c1ccc(Cl)cc1 (configuration not stated) | 47 µM | 28 µM | 2.6 µM | 18 | 11 | 3.4 µM
23 | O=C(O)CCC(=O)N1N=C(c2c(-c3ccccc3)c3cc(Cl)ccc3[nH]c2=O)CC1c1ccc([N+](=O)[O-])cc1 (configuration not stated) | 45 µM | 91 µM | 1.1 µM | 42 | 85 | 0.9 µM
24 | COc1ccc(-c2c(C3=NN(C(=O)CCC(=O)O)C(c4ccc(Cl)cc4)C3)c(=O)[nH]c3ccccc23)cc1 (configuration not stated) | 75 µM | 62 µM | 2.3 µM | 33 | 27 | 5 µM
25 | O=C(O)CCC(=O)N1N=C(c2c(-c3cccc(Cl)c3)c3ccccc3[nH]c2=O)CC1c1ccc(Cl)cc1 (configuration not stated) | 43 µM | 20 µM | 1 µM | 43 | 20 | 2.1 µM
26 | Cc1cccc(-c2c(C3=NN(C(=O)CCC(=O)O)C(c4ccc(Cl)cc4)C3)c(=O)[nH]c3ccccc23)c1 (configuration not stated) | 71 µM | 24 µM | 1.9 µM | 37 | 13 | 4 µM
27 | O=C(O)CCC(=O)N1N=C(c2c(-c3ccc(Cl)cc3)c3ccccc3[nH]c2=O)C[C@H]1c1ccc(Cl)cc1 | 26 µM | 13 µM | – | 156 | 78 | 0.22 µM
28 | O=C(O)CCC(=O)N1N=C(c2c(-c3ccc(F)cc3)c3ccccc3[nH]c2=O)CC1c1ccc(Cl)cc1 (configuration not stated) | 57 µM | 21 µM | 0.58 µM | 98 | 36 | 1 µM
29 | O=C(O)CCCN1N=C(c2c(-c3ccc(Cl)cc3)c3ccccc3[nH]c2=O)CC1c1ccc(Cl)cc1 (configuration not stated) | 53 µM | 58 µM | – | 31 | 34 | –
30 | O=C(O)CCC(=O)N1N=C(c2c(-c3ccc(Br)cc3)c3ccccc3[nH]c2=O)CC1c1ccc(Br)cc1 (configuration not stated) | 23 µM | 13 µM | – | 59 | 33 | –
